One block for each compound: values may come before it.
Key:
[1] = biological target: T1, Renin (Homo sapiens) (UniProt P00797); assay: In vivo inhibition of plasma renin activity in sodium deficient rhesus monkeys after iv administration (dose 0.063 mg/kg, determined at peak deltaMAP).; assay type: functional, organism-based; parameters: dose 0.063 mg/kg; details: Cercopithecidae, target entry is the homologue from another species, at 0.063 mg/kg
T1 sequence (whole entry): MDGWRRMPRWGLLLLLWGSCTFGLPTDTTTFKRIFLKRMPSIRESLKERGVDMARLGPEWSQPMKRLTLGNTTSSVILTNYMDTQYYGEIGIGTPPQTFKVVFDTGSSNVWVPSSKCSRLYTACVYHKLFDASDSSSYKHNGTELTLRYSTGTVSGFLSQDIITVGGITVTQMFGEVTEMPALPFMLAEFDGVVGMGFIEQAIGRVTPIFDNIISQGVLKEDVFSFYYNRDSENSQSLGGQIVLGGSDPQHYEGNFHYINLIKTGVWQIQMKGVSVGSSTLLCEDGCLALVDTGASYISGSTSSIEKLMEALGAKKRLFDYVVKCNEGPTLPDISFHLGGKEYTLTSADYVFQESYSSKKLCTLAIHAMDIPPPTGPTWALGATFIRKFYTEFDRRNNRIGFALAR
In short: (§1)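 Sodium-deficient rhesus monkeys (N = 2) were kept on a low-sodium diet, given furosemide the evening before, and fasted 18 h. Compound was given iv through a venous catheter in 0.05% acetic acid/5% dextrose/H2O, 20 min after vehicle. Blood was drawn periodically via an arterial access port for plasma renin activity. Percent inhibition was taken at peak ΔMAP.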

[2] = test system: Rhesus monkey; assay: In vivo effect on mean arterial pressure(peak deltaMAP) in sodium deficient rhesus monkeys after iv administration (dose 0.063 mg/kg).; assay type: functional, Cercopithecidae, Artery
In short: (§2)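 Conscious male and female rhesus monkeys (N = 2) with chronic arterial access ports for direct MAP and heart-rate monitoring, and venous catheters for dosing. Animals were kept on a low-sodium diet, given furosemide the evening before, and fasted 18 h before and during the study. Compound was given iv in 0.05% acetic acid/5% dextrose/H2O, 20 min after a vehicle control dose. Peak changes were averaged, and the hypotensive half-life was read from time plots.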

[3] = biological target: T2, Renin (Homo sapiens, UniProt P00797); assay: Inhibition of human plasma renin; assay type: cell-free
T2 sequence (P00797 whole entry): T1 sequence (whole entry)

[4] = test system: Rhesus monkey; assay: In vivo effect on heart rate(peak deltaHR) in sodium deficient rhesus monkeys after iv administration (dose 0.063 mg/kg).; assay type: functional, Cercopithecidae; in short: as §2
[5] = test system: Rhesus monkey; assay: Half life of hypotensive effect in sodium deficient rhesus monkeys after iv administration (dose 0.063 mg/kg).; assay type: functional, organism-based; parameters: dose 0.063 mg/kg; details: Cercopithecidae; in short: as §2
[6] = biological target: T1, Renin (Homo sapiens); assay: In vivo inhibition of plasma renin activity in sodium deficient rhesus monkeys after iv administration (dose 0.26 mg/kg, determined at peak deltaMAP).; assay type: functional, organism-based; parameters: dose 0.26 mg/kg; details: Cercopithecidae, target entry is the homologue from another species, at 0.26 mg/kg; in short: as §1
[7] = test system: Rhesus monkey; assay: In vivo on mean arterial pressure(peak deltaMAP) in sodium deficient rhesus monkeys after iv administration (dose 0.26 mg/kg).; assay type: functional, Cercopithecidae, Artery; in short: as §2
[8] = test system: Rhesus monkey; assay: In vivo effect on heart rate(peak deltaHR) in sodium deficient rhesus monkeys after iv administration (dose 0.26 mg/kg).; assay type: functional, Cercopithecidae; in short: as §2
[9] = test system: Rhesus monkey; assay: Half life of hypotensive effect in sodium deficient rhesus monkeys after iv administration (dose 0.26 mg/kg).; assay type: functional, organism-based; parameters: dose 0.26 mg/kg; details: Cercopithecidae; in short: as §2
[10] = test system: Rhesus monkey; assay: Half life of hypotensive effect in sodium deficient rhesus monkeys after iv administration (dose 0.43 mg/kg).; assay type: functional, organism-based; parameters: dose 0.43 mg/kg; details: Cercopithecidae; in short: as §2
[11] = test system: Rhesus monkey; assay: In vivo effect on heart rate(peak deltaHR) in sodium deficient rhesus monkeys after iv administration (dose 0.43 mg/kg).; assay type: functional, Cercopithecidae; in short: as §2
[12] = test system: Rhesus monkey; assay: In vivo effect on mean arterial pressure(peak deltaMAP) in sodium deficient rhesus monkeys after iv administration (dose 0.43 mg/kg).; assay type: functional, Cercopithecidae, Artery; in short: as §2
[13] = biological target: T1, Renin (Homo sapiens); assay: In vivo inhibition of plasma renin activity in sodium deficient rhesus monkeys after iv administration (dose 0.43 mg/kg, determined at peak deltaMAP).; assay type: functional, organism-based; parameters: dose 0.43 mg/kg; details: Cercopithecidae, target entry is the homologue from another species, at 0.43 mg/kg; in short: as §1
[14] = biological target: T1, Renin (Homo sapiens); details: Cercopithecidae; at 0.99 mg/kg
[15] = test system: Rhesus monkey; assay: In vivo effect on heart rate(peak deltaHR) in sodium deficient rhesus monkeys after iv administration (dose 0.99 mg/kg).; assay type: functional, Cercopithecidae; in short: as §2
[16] = test system: Rhesus monkey; assay: In vivo effect on mean arterial pressure(peak deltaMAP) in sodium deficient rhesus monkeys after iv administration (dose 0.99 mg/kg).; assay type: functional, Cercopithecidae, Artery; in short: as §2
[17] = test system: Rhesus monkey; assay: Half life of hypotensive effect in sodium deficient rhesus monkeys after iv administration (dose 0.99 mg/kg).; assay type: functional, organism-based; parameters: dose 0.99 mg/kg; details: Cercopithecidae; in short: as §2

inhibition [1]: 94%
IC50 [3]: 7.2 nM
SMILES: CC(C)(C)S(=O)(=O)[C@@H](Cc1ccccc1)C(=O)N[C@@H](Cc1c[nH]cn1)C(=O)N[C@@H](CC1CCCCC1)[C@@H](O)CS(=O)(=O)CC(=O)NCCN1CCOCC1
Peak deltaMAP [2]: -20.5 mmHg
Peak deltaHR [4]: -13 beats min-1
T1/2 [5]: < 10 min

inhibition [6]: 93%
IC50 [3]: 29 nM
SMILES: CC(C)(C)OC(=O)N[C@@H](Cc1ccccc1)C(=O)N[C@@H](Cc1c[nH]cn1)C(=O)N[C@@H](CC1CCCCC1)[C@@H](O)CSCC(=O)NC1CN2CCC1CC2 (stereo partly drawn)
Peak deltaMAP [7]: -20 mmHg
Peak deltaHR [8]: -18 beats min-1
T1/2 [9]: < 10 min

IC50 [3]: 88 nM
SMILES: CC(C)CC(C(=O)NCCN1CCOCC1)[S+]([O-])C[C@H](O)[C@H](CC1CCCCC1)NC(=O)[C@H](Cc1cnc[nH]1)NC(=O)[C@H](Cc1ccccc1)NC(=O)OC(C)(C)C (stereo partly drawn)

IC50 [3]: 77 nM
SMILES: CC(C)CC(C(=O)NCCN1CCOCC1)S(=O)(=O)C[C@H](O)[C@H](CC1CCCCC1)NC(=O)[C@H](Cc1c[nH]cn1)NC(=O)[C@H](Cc1ccccc1)NC(=O)OC(C)(C)C (stereo partly drawn)

inhibition [13]: 90%
SMILES: CC(C)(C)OC(=O)N[C@@H](Cc1ccccc1)C(=O)N[C@@H](Cc1c[nH]cn1)C(=O)N[C@@H](CC1CCCCC1)[C@@H](O)CSCC(=O)NCCN1CCOCC1
T1/2 [10]: < 10 min
Peak deltaHR [11]: -26 beats min-1
Peak deltaMAP [12]: -20.5 mmHg

inhibition [14]: 88%
SMILES: CC(C)(C)OC(=O)N[C@@H](Cc1ccccc1)C(=O)N[C@@H](Cc1c[nH]cn1)C(=O)N[C@@H](CC1CCCCC1)[C@@H](O)CSCC(=O)NCc1ccncc1
Peak deltaHR [15]: -26 beats min-1
Peak deltaMAP [16]: -16 mmHg
T1/2 [17]: < 10 min

IC50 [3]: 19 nM
SMILES: CC(C)(C)OC(=O)N[C@@H](Cc1ccccc1)C(=O)N[C@@H](Cc1cnc[nH]1)C(=O)N[C@@H](CC1CCCCC1)[C@@H](O)C[S+]([O-])CC(=O)NCCN1CCOCC1 (stereo partly drawn)

IC50 [3]: 34 nM
SMILES: CC(C)(C)OC(=O)N[C@@H](Cc1ccccc1)C(=O)N[C@@H](Cc1c[nH]cn1)C(=O)N[C@@H](CC1CCCCC1)[C@@H](O)CS(=O)(=O)CC(=O)NC1CCN(Cc2ccccc2)CC1

IC50 [3]: 9.4 nM
SMILES: CC(C)(C)OC(=O)N[C@@H](Cc1ccccc1)C(=O)N[C@@H](Cc1cnc[nH]1)C(=O)N[C@@H](CC1CCCCC1)[C@@H](O)CS(=O)(=O)CC(=O)NCCN1CCOCC1
